Laboratory results: ChEMBL document CHEMBL1255185, “Substituted 4-amino-1H-pyrazolo[3,4-d]pyrimidines as multi-targeted inhibitors of insulin-like growth factor-1 receptor (IGF1R) and members of ErbB-family receptor kinases” (Bioorg Med Chem Lett, 2010)
pEC50, pIC50: −log10 of the molar value. Activity calls are given as the source filed them. The calls are words filed in the database; no cut-off is given here.

Columns and labels:
[1] = target: Epidermal growth factor receptor (Homo sapiens, UniProt P00533); assay: Inhibition of EGFR phosphorylation in human MIAPaCa cells by ELISA; format: cell-based
Chain of Epidermal growth factor receptor (Homo sapiens, UniProt P00533) (P00533 whole entry): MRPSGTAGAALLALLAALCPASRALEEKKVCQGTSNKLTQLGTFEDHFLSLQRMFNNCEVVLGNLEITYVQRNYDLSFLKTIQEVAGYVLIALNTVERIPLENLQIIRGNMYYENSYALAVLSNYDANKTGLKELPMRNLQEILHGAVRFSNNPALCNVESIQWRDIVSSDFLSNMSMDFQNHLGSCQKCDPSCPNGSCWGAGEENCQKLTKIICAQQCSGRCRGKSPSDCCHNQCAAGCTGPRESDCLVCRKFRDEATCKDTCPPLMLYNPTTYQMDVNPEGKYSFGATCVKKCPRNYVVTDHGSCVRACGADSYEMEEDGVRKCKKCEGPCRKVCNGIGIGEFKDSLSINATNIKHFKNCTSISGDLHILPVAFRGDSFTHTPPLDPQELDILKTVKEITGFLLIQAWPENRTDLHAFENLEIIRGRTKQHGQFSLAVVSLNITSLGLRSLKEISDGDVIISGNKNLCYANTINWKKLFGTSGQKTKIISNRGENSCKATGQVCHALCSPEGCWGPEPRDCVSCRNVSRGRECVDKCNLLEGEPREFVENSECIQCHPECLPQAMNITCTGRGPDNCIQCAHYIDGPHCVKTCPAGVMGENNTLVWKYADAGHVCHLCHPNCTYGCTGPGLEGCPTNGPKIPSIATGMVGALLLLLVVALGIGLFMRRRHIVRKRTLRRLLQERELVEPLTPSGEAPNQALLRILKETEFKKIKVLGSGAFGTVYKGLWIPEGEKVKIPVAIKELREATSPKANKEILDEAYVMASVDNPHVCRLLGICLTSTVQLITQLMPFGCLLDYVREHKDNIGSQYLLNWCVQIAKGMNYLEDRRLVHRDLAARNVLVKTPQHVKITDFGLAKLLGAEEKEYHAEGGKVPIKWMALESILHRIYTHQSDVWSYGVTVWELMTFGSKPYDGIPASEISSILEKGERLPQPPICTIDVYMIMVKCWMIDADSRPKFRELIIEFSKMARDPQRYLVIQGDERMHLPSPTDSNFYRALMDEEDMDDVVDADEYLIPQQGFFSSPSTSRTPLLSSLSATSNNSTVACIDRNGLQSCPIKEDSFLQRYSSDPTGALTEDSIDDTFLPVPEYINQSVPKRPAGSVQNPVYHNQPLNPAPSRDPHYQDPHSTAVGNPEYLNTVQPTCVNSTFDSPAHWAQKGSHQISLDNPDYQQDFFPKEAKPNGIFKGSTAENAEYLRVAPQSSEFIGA

[2] = target: T1, Insulin-like growth factor 1 receptor (Homo sapiens, UniProt P08069); assay: Inhibition of IGF1R phosphorylation in human MIAPaCa cells by ELISA; format: cell-based
T1 sequence (P08069 31-736 limits assumed): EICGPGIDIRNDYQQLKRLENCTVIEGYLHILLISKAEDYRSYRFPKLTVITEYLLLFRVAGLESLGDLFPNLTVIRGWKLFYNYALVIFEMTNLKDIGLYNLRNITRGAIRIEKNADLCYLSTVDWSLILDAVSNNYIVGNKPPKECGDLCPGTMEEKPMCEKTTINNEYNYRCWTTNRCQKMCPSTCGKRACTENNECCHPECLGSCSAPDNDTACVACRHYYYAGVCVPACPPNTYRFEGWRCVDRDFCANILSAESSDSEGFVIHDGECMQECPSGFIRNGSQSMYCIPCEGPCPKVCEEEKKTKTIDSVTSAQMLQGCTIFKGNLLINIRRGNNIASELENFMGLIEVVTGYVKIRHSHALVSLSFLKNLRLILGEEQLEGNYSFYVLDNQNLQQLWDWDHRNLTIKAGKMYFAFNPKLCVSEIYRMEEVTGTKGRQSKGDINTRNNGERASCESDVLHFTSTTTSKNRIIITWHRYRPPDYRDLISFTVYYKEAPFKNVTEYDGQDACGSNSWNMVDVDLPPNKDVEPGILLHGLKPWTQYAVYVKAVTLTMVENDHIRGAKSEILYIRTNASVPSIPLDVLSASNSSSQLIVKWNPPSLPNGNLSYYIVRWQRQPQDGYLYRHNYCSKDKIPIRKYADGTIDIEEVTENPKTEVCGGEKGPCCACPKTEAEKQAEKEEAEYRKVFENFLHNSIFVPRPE
T1 sequence (P08069 741-1367 limits assumed): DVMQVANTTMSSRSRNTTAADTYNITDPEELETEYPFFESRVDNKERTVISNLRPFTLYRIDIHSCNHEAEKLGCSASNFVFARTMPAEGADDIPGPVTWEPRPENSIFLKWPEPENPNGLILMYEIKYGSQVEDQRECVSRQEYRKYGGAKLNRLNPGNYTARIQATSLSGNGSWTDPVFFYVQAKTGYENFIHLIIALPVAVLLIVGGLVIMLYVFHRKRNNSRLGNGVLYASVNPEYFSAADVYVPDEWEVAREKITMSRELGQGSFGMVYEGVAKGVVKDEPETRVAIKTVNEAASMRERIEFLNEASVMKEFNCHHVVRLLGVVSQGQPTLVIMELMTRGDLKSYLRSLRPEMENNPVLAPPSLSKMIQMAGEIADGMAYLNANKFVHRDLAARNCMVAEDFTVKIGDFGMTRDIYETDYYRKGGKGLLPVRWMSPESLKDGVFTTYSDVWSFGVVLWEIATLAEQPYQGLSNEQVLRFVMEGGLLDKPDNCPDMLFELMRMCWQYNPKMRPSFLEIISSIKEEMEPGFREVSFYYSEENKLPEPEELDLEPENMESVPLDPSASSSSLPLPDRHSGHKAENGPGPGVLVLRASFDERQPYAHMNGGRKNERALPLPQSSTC
In short: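 Cellular IGF1R phosphorylation was read out in ELISA format in MiaPaCa human pancreatic carcinoma cells, which express both IGF1R and EGFR.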

[3] = target: T2, Receptor tyrosine-protein kinase erbB-2 (Homo sapiens, UniProt P04626); assay: Inhibition of ERBb2 phosphorylation in human BT474 cells by ELISA; format: cell-based, BT-474
T2 sequence (P04626 whole entry): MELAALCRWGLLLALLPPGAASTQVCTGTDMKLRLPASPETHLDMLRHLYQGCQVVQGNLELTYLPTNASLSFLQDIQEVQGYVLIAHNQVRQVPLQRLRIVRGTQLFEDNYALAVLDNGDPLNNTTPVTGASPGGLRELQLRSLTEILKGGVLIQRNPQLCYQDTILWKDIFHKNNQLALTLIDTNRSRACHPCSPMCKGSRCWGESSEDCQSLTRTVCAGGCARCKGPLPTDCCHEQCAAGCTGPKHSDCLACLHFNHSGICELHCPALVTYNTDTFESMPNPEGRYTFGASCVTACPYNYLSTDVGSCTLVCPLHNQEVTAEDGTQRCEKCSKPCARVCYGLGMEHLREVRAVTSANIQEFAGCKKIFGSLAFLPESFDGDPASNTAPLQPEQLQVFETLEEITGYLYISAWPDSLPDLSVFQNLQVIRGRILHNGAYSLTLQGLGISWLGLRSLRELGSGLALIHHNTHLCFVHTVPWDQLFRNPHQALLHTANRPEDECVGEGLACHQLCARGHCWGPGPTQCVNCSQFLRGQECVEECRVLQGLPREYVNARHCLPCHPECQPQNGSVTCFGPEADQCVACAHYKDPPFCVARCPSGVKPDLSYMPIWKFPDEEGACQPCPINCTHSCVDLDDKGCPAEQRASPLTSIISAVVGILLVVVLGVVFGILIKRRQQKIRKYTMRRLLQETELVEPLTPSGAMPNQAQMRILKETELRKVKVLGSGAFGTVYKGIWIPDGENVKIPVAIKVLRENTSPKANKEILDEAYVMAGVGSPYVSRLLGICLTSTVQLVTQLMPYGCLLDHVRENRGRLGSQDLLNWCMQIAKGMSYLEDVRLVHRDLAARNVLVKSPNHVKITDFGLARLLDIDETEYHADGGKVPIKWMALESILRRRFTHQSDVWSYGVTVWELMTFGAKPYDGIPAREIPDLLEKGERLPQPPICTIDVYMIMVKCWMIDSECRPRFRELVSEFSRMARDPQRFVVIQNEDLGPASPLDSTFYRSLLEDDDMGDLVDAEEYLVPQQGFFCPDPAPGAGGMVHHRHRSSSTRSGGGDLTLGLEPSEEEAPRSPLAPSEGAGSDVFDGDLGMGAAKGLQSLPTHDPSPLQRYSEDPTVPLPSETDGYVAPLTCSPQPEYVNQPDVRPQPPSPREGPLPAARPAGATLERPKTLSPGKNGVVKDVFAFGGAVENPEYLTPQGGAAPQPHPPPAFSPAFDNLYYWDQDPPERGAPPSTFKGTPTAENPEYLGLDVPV
In short: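 ErbB2 phosphorylation was read out in ELISA format in BT474 human breast tumour cells, which highly express ErbB2.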

[4] = target: Epidermal growth factor receptor (Homo sapiens, UniProt P04626+P00533+Q15303+P21860); assay: Inhibition of EGFR L858 mutant; format: protein assay
In short: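 Kinase inhibition was measured in a homogeneous time-resolved fluorescence assay. The EGFR enzyme construct carries the L858R activating mutation.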

[5] = target: T1, Insulin-like growth factor 1 receptor; assay: Inhibition of IGF1R
[6] = target: T2, Receptor tyrosine-protein kinase erbB-2; assay: Inhibition of ErbB2
[7] = Half life in iv dosed C57BL/6 mouse; format: ADME, organism-based; conditions: in vivo
[8] = test system: Mus musculus; assay: Dose normalized AUC in po dosed C57BL/6 mouse; format: ADME, organism-based; conditions: in vivo
In short: (§1)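 Mouse oral PK used a 10 mg/kg dose. AUC is normalized to dose (per mg/kg), and F is oral bioavailability.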

[9] = Oral bioavailability in C57BL/6 mouse at 10 mg/kg; format: ADME, organism-based; conditions: in vivo; in short: as §1
[10] = Tmax in po dosed rat; format: ADME, organism-based; conditions: in vivo
In short: (§2)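 Rat oral PK used a 5 mg/kg dose. AUC is normalized to dose (per mg/kg), and F is oral bioavailability.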

[11] = test system: Mus musculus; assay: Inhibition of IGF1R phosphorylation in C57BL/6 mouse at 30 mg/kg, iv by Western blotting; format: functional
In short: (§3)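 Female C57BL/6 mice were dosed iv with compound or vehicle; doses of 3, 10, 30 and 60 mg/kg were used. After 1 h, IGF-1 was given iv at 0.5 mg/kg, and mice were sacrificed 10 min later. Lung tissue was homogenized, and p-IGF1R and p-Akt were analyzed by Western blot. Drug levels in plasma and tissues were measured.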

[12] = Clearance in iv dosed C57BL/6 mouse; format: ADME, organism-based; conditions: in vivo
[13] = Cmax in rat at 5 mg/kg, po; format: ADME, organism-based; set-up: dose 5 mg/kg, route oral; conditions: in vivo; in short: as §2
[14] = test system: Rattus norvegicus; assay: Dose normalized AUC in iv dosed rat; format: ADME, organism-based; conditions: in vivo
In short: (§4)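 Intravenous PK: AUC is normalized to dose and expressed per mg/kg.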

[15] = Tmax in po dosed C57BL/6 mouse; format: ADME, organism-based; conditions: in vivo; in short: as §1
[16] = Oral bioavailability in rat at 5 mg/kg; format: ADME, organism-based; conditions: in vivo; in short: as §2
[17] = test system: Mus musculus; assay: Inhibition of AKT phosphorylation in C57BL/6 mouse at 30 mg/kg, iv by Western blotting; format: functional, organism-based; set-up: dose 30 mg/kg; in short: as §3
[18] = Clearance in iv dosed rat; format: ADME, organism-based; conditions: in vivo
[19] = Half life in iv dosed rat; format: ADME, organism-based; conditions: in vivo
[20] = Cmax in C57BL/6 mouse at 10 mg/kg, po; format: ADME, organism-based; set-up: dose 10 mg/kg, route oral; conditions: in vivo; in short: as §1
[21] = test system: Mus musculus; assay: Dose normalized AUC in iv dosed C57BL/6 mouse; format: ADME, organism-based; conditions: in vivo; in short: as §4
[22] = test system: Rattus norvegicus; assay: Dose normalized AUC in po dosed rat; format: ADME, organism-based; conditions: in vivo; in short: as §2

SMILES	IC50 [4] [nM]	pIC50 [5]	pIC50 [6]	other results
CN1CCN([C@H]2C[C@@H](c3nc(-c4ccc5ccc(-c6ccccc6)nc5c4)c4c(N)nccn43)C2)CC1				pIC50 [1]: < 4.52; pIC50 [2]: 7.19; pIC50 [3]: < 4.52
Cc1cc(Br)c2oc(Nc3ccc(-c4cn([C@H]5CC[C@@H](N6CCN(C)CC6)CC5)c5ncnc(N)c45)cc3F)nc2c1	1450	7.03	< 4.20	
Nc1ncnc2c1c(-c1ccc(Nc3nc4cccc(Cl)c4o3)cc1)nn2[C@H]1CC[C@H](N2CCOCC2)CC1	1020	7.38	6.48	
Cc1cc(Nc2nc3cccc(Cl)c3o2)ccc1-c1nn([C@H]2CC[C@H](N3CCN(C)CC3)CC2)c2ncnc(N)c12	530	7.66	6.32	
CN1CCN([C@H]2CC[C@@H](n3nc(-c4ccc(Nc5nc6cc(Cl)cc(Cl)c6o5)cc4)c4c(N)ncnc43)CC2)CC1	639	6.23		
COCCCN1CCN([C@H]2CC[C@@H](n3nc(-c4ccc(Nc5nc6cccc(Cl)c6o5)cc4)c4c(N)ncnc43)CC2)CC1	874	6.37	6.40	
CN(C)C(=O)CN1CCN([C@H]2CC[C@H](n3nc(-c4ccc(Nc5nc6cccc(Cl)c6o5)cc4)c4c(N)ncnc43)CC2)CC1	1840	6.90	7.67	
CN1CCN([C@H]2CC[C@H](n3nc(-c4ccc(Nc5nc6cccc(Cl)c6o5)c(F)c4)c4c(N)ncnc43)CC2)CC1	37	8.12	7.80	pEC50 [1]: < 6.00; pIC50 [1]: 5.54; pIC50 [2]: 7.06; pIC50 [3]: 6.44
CN1CCN([C@H]2CC[C@@H](n3nc(-c4ccc(Nc5nc6ccccc6o5)cc4)c4c(N)ncnc43)CC2)CC1	1660	6.09		
CN1CCN([C@H]2CC[C@H](n3nc(-c4ccc(Nc5nc6cccc(Cl)c6o5)cc4Cl)c4c(N)ncnc43)CC2)CC1		8.39	7.81	
COCCCN1CCC(N2CCC(n3nc(-c4ccc(Nc5nc6cccc(Cl)c6o5)cc4)c4c(N)ncnc43)CC2)CC1	264	6.55	7.86	
CN1CCN([C@H]2CC[C@H](n3nc(-c4ccc(Nc5nc6cccc(Cl)c6o5)c(Cl)c4)c4c(N)ncnc43)CC2)CC1	63	7.31	7.54	
Cc1cc(-c2nn([C@H]3CC[C@H](N4CCN(C)CC4)CC3)c3ncnc(N)c23)ccc1Nc1nc2cccc(Cl)c2o1	156	6.71		
COCCCN1CCN([C@H]2CC[C@H](n3nc(-c4ccc(Nc5nc6cccc(Cl)c6o5)cc4)c4c(N)ncnc43)CC2)CC1	108	7.14	7.67	
CN1CCN([C@H]2CC[C@@H](n3nc(-c4ccc(Nc5nc6cc(Cl)ccc6o5)c(F)c4)c4c(N)ncnc43)CC2)CC1	1470	6.38		
CN1CCN([C@H]2CC[C@@H](n3nc(-c4ccc(Nc5nc6cccc(Cl)c6o5)cc4)c4c(N)ncnc43)CC2)CC1	393	7.11	6.70	
Cc1cc(C)c2oc(Nc3ccc(-c4nn([C@H]5CC[C@@H](N6CCN(C)CC6)CC5)c5ncnc(N)c45)cc3F)nc2c1	2270	6.80	5.39	
CN1CCN([C@H]2CC[C@H](n3nc(-c4ccc(Nc5nc6cccc(Cl)c6o5)cc4)c4c(N)ncnc43)CC2)CC1	31.5	7.90	8.12	half-life [7]: 2.4 h; AUC [8]: 190 ng·h/mL; bioavailability [9]: 20%; Tmax [10]: 8 h; inhibition in vivo at 30 mg/kg [11]: 50%; clearance [12]: 31.8 mL/min/kg; Cmax [13]: 160 nM; pEC50 [1]: < 6.00; pIC50 [1]: 5.64; pIC50 [2]: 6.68; pIC50 [3]: 6.47; AUC [14]: 1260 ng·h/mL; Tmax [15]: 3 h; bioavailability [16]: 30%; inhibition [17]: Active; clearance [18]: 15.2 mL/min/kg; half-life [19]: 8.4 h; Cmax [20]: 170 nM; AUC [21]: 940 ng·h/mL; AUC [22]: 380 ng·h/mL
CC(C)N1CCN([C@H]2CC[C@H](n3nc(-c4ccc(Nc5nc6cccc(Cl)c6o5)cc4)c4c(N)ncnc43)CC2)CC1	53.7	7.35	8.01	
COC(=O)c1cccc2nc(Nc3ccc(-c4nn([C@H]5CC[C@@H](N6CCN(C)CC6)CC5)c5ncnc(N)c45)cc3)oc12	3590	6.75		
CN1CCN([C@H]2CC[C@@H](n3nc(-c4ccc(Nc5nc6cccc(Cl)c6o5)c(F)c4)c4c(N)ncnc43)CC2)CC1	852	7.14	5.87	
CN1CCC(N2CCC(n3nc(-c4ccc(Nc5nc6cccc(Cl)c6o5)cc4)c4c(N)ncnc43)CC2)CC1	99	6.97	7.84	
Cc1cc(Cl)c2oc(Nc3ccc(-c4nn([C@H]5CC[C@@H](N6CCN(C)CC6)CC5)c5ncnc(N)c45)cc3)nc2c1	1130	6.46	5.28	
CC(C)N1CCN([C@H]2CC[C@@H](n3nc(-c4ccc(Nc5nc6cccc(Cl)c6o5)cc4)c4c(N)ncnc43)CC2)CC1	322	6.76	7.21	
CC(C)N1CCC(N2CCC(n3nc(-c4ccc(Nc5nc6cccc(Cl)c6o5)cc4)c4c(N)ncnc43)CC2)CC1	97	6.94	7.82	
CN1CCN([C@H]2CC[C@@H](n3nc(-c4ccc(Nc5nc6cccc(C#N)c6o5)cc4)c4c(N)ncnc43)CC2)CC1	2810	6.95		
